The values that follow come from PMC4382910 (Angewandte Chemie (International ed. in English), 2014).

The subject of this assay is HeLa cells. The experiment in a line: Protein fatty-acylation levels in cells by chemical reporter alk-14. The assay is classed as cell-based, human. The settings on record: nuclear lysates, in-gel fluorescence, Sirt2 inhibitor. In short, it runs like this:
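HeLa cells with Sirt2 perturbed by siRNA knockdown or a selective Sirt2 inhibitor were cultured with fatty-acid chemical reporter alk-14. After harvest, cytosolic and nuclear lysates were prepared and core histones extracted. Reporter-labeled proteins were conjugated to a rhodamine dye by azide-alkyne click chemistry, and fatty-acylation levels were compared by fluorescence.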

For the compound `N#C/C(=C\c1ccc(-c2cc(Cl)ccc2Cl)o1)C(=O)Nc1cccc2ncccc12` [AGK2], the “labeling of core histones by alk-14” value is reported as “enhanced”.
